MPTP inh: mitochondrial permeability transition pore inhibitors, primary screen, biochemical, isolated mouse mitochondria, absorbance | Ca2+ swelling absorbance, 30 min | inhibition, % at 10 µM | 360,000 compounds, 1.4% hits | AID 602449, 2012;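 active means inhibition of 50% or more, scaled per plate between neutral and stimulator controls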
MT1-MMP act inh: blockers of MT1-MMP proenzyme processing, primary screen, HT1080 RFP-PRO-GFP cells, GFP/RFP fluorescence. GFP/RFP ratio fluorescence, overnight; percent of plate control window, DMSO zero. GFP/RFP ratio change, % at 20 µM. 360,000 compounds, 0.061% hits;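 active means GFP/RFP ratio change of at least 30% with cell ATP level not reduced by more than half and red fluorescence within 50% of control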
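Read-out: GFP/RFP fluorescence ratio; Test system: RFP-PRO-GFP reporter HT1080 cells; Compound dosing: single-point 20 µM compound, 1% DMSO; Times: overnight compound exposure at 37 °C.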
SKN-1 inh: suppressors of acrylamide-induced Pgst-4::GFP reporter in worms, primary screen, SKN-1 inhibitor project, whole organism, uHTS, GFP/RFP fluorescence ratio, strain VP596; C. elegans VP596 Pgst-4::GFP/RFP ratio, 24 h; inhibition, % at 21.8 µM; 360,000 compounds, 0.49% hits; AID 624304, 2012;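 active means interference check ratio from 0.5 to 1.5 plus GFP to RFP signal ratio inhibition reaching or exceeding a fixed threshold, cut at about 30% in these data, passing the limit was not always enough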
ATG4B inh: ATG4B protease inhibitors, primary screen, biochemical, fluorescence, uHTS. Cysteine protease ATG4B (Homo sapiens), Q9Y4P1. 340,000 compounds, 0.51% hits. inhibition, % at 8.33 µM. AID 504462, 2011. ATG4B cleavage of LC3-PLA2, NBD-HPC fluorescence, 1 h; in the data active means inhibition above about 40%
ATG4B conf: ATG4B protease inhibitors, retest, confirmation, biochemical, fluorescence, single concentration; 320 compounds, 92% hits; ATG4B protease fluorescent substrate cleavage assay; shares compounds with ATG4B inh; inhibition, % at 8.33 µM; in the data active means inhibition above about 39%
PLA2 counter: PLA2 enzyme inhibition, counter-screen for ATG4B inhibitor project, biochemical, single concentration, uHTS hits; shares compounds with ATG4B inh; 1,600 compounds, 66% hits; purified PLA2, NBD-C6-HPC fluorescence, 45 min; AID 588402, 2011; inhibition, % at 8.33 µM; in the data active means inhibition above about 50%
Target sequence (P04054 whole entry, looked up): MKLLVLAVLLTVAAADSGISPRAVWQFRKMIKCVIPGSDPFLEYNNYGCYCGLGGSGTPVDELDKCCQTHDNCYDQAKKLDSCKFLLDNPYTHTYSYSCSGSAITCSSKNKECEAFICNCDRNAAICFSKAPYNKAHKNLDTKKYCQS
MPTP counter: fluorescence retest of MPTP screen hits in isolated mitochondria, single concentration | 5,000 compounds, 78% hits | AID 624504, 2012 | inhibition, % at 10 µM | membrane potential, Rhodamine 123 fluorescence | shares compounds with MPTP inh; in the data active means inhibition above about 22%
Each line names hits and unclear results; the compound was inactive in the other large screens (follow-up assays come after a bar, where shown). An excerpt weighted towards active compounds, which were near 2.3% of everything screened.

CN(C)CC(O)COc1cccc(OCC(O)CN(C)C)c1 (stereo not drawn)	none
O=C(c1ccco1)N1CCC2CC1c1c(Cl)cccc12 (stereo not drawn)	none (no result: ATG4B inh)
CC(C)(C)c1cc(C(=O)NNc2cc(C(F)(F)F)ccc2Cl)n(Cc2ccccc2)n1	MPTP inh 75.4, ATG4B inh 42.8 | PLA2 counter 63.1 | MPTP counter 78.4
CCCc1cc(=O)[nH]c(SCc2cc(Cl)ccc2OC(F)F)n1	MPTP inh 71, ATG4B inh 57 | ATG4B conf 52 | PLA2 counter inactive | MPTP counter 55
CCCCCN(C(=O)CCC(=O)OCc1cc(C)ccc1C)c1c(N)n(CCCC)c(=O)[nH]c1=O	none
COCCCN(C(=O)CCOc1ccccc1C)c1c(N)n(Cc2ccccc2)c(=O)[nH]c1=O	none
O=C(c1cc(COc2ccc(F)cc2Cl)on1)N1C[C@H]2CC[C@H]1C2	none
Cc1c(Cl)cccc1NC(=S)NCCc1ccc(Cl)cc1	MPTP inh 85, ATG4B inh 86 | PLA2 counter 89 | MPTP counter 81
O=C(/C=C/c1ccccc1)NC(NC(=S)Nc1cc(Cl)ccc1Cl)C(Cl)(Cl)Cl (stereo not drawn)	MPTP inh 97, ATG4B inh 42 | PLA2 counter inactive | MPTP counter 74
CCN1C(=O)/C(=C2/C=Cc3cc(C)ccc3N2CC)N(C)C1=S	none
COc1cc(-c2nc3ccccn3c2/N=C/c2cc(OC)c(O)cc2Cl)ccc1O	none
CCOC(=O)c1c(N2C(=O)Nc3cc(Cl)c(Cl)cc3N2O)sc2c1CCCCC2	MPTP inh 91.1, ATG4B inh 77.1 | PLA2 counter 92.1 | MPTP counter 70.2
O=C(O)c1ccc(C2NCC(c3ccccc3Cl)c3c2[nH]c2ccccc32)cc1 (stereo not drawn)	none
COc1ccc(/C=C/c2nc(-c3ccccc3O)n(-c3ccccc3)n2)cc1	none
C=CCSC1=N/C(=C\c2cc(OCC)c(OC(C)=O)c([N+](=O)[O-])c2)C(=O)S1	MPTP inh 98.4, ATG4B inh 89.2 | PLA2 counter 94.0 | MPTP counter 63.2
O=S(=O)(Nc1nc2ccccc2nc1N1CCN(c2ccccc2F)CC1)c1ccc(Cl)cc1	MPTP inh 79.3, ATG4B inh 70.7 | PLA2 counter 68.3 | MPTP counter 88.0
Cc1cc(Nc2ccc(Cl)cc2)nc(NCc2ccccc2)n1	MPTP inh 53.4, ATG4B inh 44.3 | ATG4B conf 69.1 | PLA2 counter inactive | MPTP counter 31.4
O=C(CNC(=O)Cc1ccccc1)NCc1cccc(C(F)(F)F)c1	none
O=C(Nc1ccccc1Cc1ccccc1)c1ccccc1NS(=O)(=O)c1ccc(Cl)s1	MPTP inh 64.2, ATG4B inh 81.5 | PLA2 counter 83.1 | MPTP counter 51.0
FC(F)(F)Sc1ccc(NC(=S)NCc2ccccc2)cc1	MPTP inh 84.1, ATG4B inh 73.3 | PLA2 counter 81.5 | MPTP counter 73.3
COc1cc(CCc2ccccc2)c(C(=O)O)c(O)c1C/C=C(/C)CCC=C(C)C	MPTP inh 86.6, ATG4B inh 85.3 | PLA2 counter 90.3 | MPTP counter 55.7
Cc1n[nH]c(C)c1Sc1ccccc1N=Cc1cc(Cl)cc([N+](=O)[O-])c1O	none
CCn1c(O)c(/C=C2\C=Nc3ccccc32)sc1=Nc1ccccc1	MPTP inh 53, ATG4B inh 43 | PLA2 counter inactive | MPTP counter 59
S=C(NCc1ccccc1)NCc1cccc(CNC(=S)NCc2ccccc2)c1	MPTP inh 83.6, ATG4B inh 68.0 | PLA2 counter 77.2 | MPTP counter 77.8
Cc1ccc(NCC(=O)N=Nc2c(O)[nH]c3ccc([N+](=O)[O-])cc23)cc1	none (no result: MPTP inh, MT1-MMP act inh, SKN-1 inh)
O=C(NC1CC1)c1ccc2sc([C@@H]3O[C@H](CO)[C@H](O)[C@H](O)[C@H]3O)nc2c1	none (no result: ATG4B inh)
